# Source: ChEMBL document CHEMBL1152323, “Polyoxygenated methyl cyclohexanoids from a terrestrial ampelomyces fungus” (J Nat Prod, 2009)
# Calls of active or inactive are those of the source. The rule behind the calls is not given here.
# Columns and labels:
# Prunus dulcis = experiment: Inhibition of almond beta glucosidase at 10 uM
# [1] = Inhibition of Saccharomyces cerevisiae alpha glucosidase
# Summary of the method: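 Baker's yeast α-glucosidase (0.2 U/mL solution) in 0.2 M phosphate buffer pH 6.8 was preincubated with compound at 37 °C for 30 min. 2.5 mM p-nitrophenyl α-D-glucopyranoside solution was then added and the mixture incubated 5 min at 37 °C. The reaction was stopped with 0.1 M Na₂CO₃ and A405 read before and after reaction. Percent inhibition was taken against a buffer-only control, with acarbose as positive control, giving IC50 in mM ± SD.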
# Penicillium decumbens = experiment: Inhibition of Penicillium decumbens alpha-rhamnosidase at 10 mM
# Pseudomonas aeruginosa = experiment: Antimicrobial activity against Pseudomonas aeruginosa by almar blue assay; format: functional
# Summary of the method: (§1)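 Microplate Alamar Blue broth assay: bacteria at 2 × 10⁵ cfu/mL in MHB with 8% Alamar Blue; serial 2-fold compound dilutions in DMSO added (2 µL to 78 µL culture); ceftazidime reference; incubated at 32 °C until growth controls turned pink; fluorescence ex 530/em 590 nm; % inhibition, triplicate averaged; MIC50 and MIC90 interpolated from concentration–inhibition curves.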
# Escherichia coli = experiment: Antimicrobial activity against Escherichia coli by almar blue assay; format: functional
# Summary of the method: as §1
# Staphylococcus aureus = experiment: Antimicrobial activity against Staphylococcus aureus by almar blue assay; format: functional
# Summary of the method: as §1
# Proteus vulgaris = experiment: Antimicrobial activity against Proteus vulgaris by almar blue assay; format: functional
# Summary of the method: as §1
SMILES,Activity (Prunus dulcis),IC50 [1],Activity (Penicillium decumbens),MIC50 (Pseudomonas aeruginosa),MIC90 (Pseudomonas aeruginosa),MIC50 (Escherichia coli),MIC90 (Escherichia coli),MIC50 (Staphylococcus aureus),MIC90 (Staphylococcus aureus),MIC50 (Proteus vulgaris),MIC90 (Proteus vulgaris)
C[C@H]1C[C@H](O)[C@@H]2O[C@@H]2[C@H]1O (relative stereo) [AMPELOMIN B],inactive,> 10 mM,inactive,,,,,,,,
C[C@H]1C[C@H](O)[C@@H](O)C[C@H]1O (relative stereo) [AMPELOMIN C],inactive,6.12 mM,inactive,,,,,,,,
C[C@H]1C[C@H](O)[C@H](O)C[C@H]1O (relative stereo) [AMPELOMIN D],inactive,> 10 mM,inactive,,,,,,,,
C[C@H]1C[C@H](O)[C@H](O)C[C@@H]1O (relative stereo) [AMPELOMIN E],inactive,5.93 mM,inactive,,,,,,,,
C[C@H]1C[C@@H](O)[C@@H](O)C[C@@H]1O (relative stereo) [AMPELOMIN F],inactive,> 10 mM,inactive,,,,,,,,
Cc1cccc(O)c1C(=O)O[C@H]1[C@H](O)[C@@H](O)[C@@H](C)C[C@@H]1O (relative stereo) [AMPELOMIN G],inactive,1.74 mM,inactive,,,,,,,,
C[C@H]1O[C@H](O[C@H]2[C@H](O)[C@@H](O)[C@@H](O[C@H]3[C@H](O)[C@@H](O)C(O)O[C@@H]3CO)O[C@@H]2CO)[C@H](O)[C@@H](O)[C@@H]1N[C@H]1C=C(CO)[C@@H](O)[C@H](O)[C@H]1O (stereo partly drawn) [ACARBOSE],,0.03 mM,,,,,,,,,
C[C@H]1C[C@@H](O)C=CC1=O [AMPELOMIN A],inactive,3.59 mM,inactive,63.5 µM,1020 µM,89.9 µM,265 µM,54.9 µM,234 µM,51.6 µM,202 µM
CC(C)(O/N=C(\C(=O)N[C@@H]1C(=O)N2C(C(=O)[O-])=C(C[n+]3ccccc3)CS[C@H]12)c1csc(N)n1)C(=O)O [CEFTAZIDIME],,,,0.73 µM,3.94 µM,0.37 µM,0.46 µM,3.11 µM,14.7 µM,0.18 µM,0.21 µM
